Hits are enriched below; roughly 2.8% of the tested compounds scored in any of these assays.
NPY-Y2 antag – NPY-Y2 receptor antagonists, primary screen, cell-based. NPY-Y2 expressing cells, antagonist mode. Neuropeptide Y receptor type 2 (Homo sapiens), P49146. inhibition, % at 2.7 µM. 140,000 compounds, 0.99% hits; in the data active = inhibition above about 17%;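 note: 0% = vehicle with agonist challenge and 100% = reference antagonist with challenge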
NPY-Y1 antag – NPY-Y1 receptor antagonists, primary screen, cell-based; Neuropeptide Y receptor type 1 (Homo sapiens), P25929; HEK293-CNG Y1 cells, membrane potential fluorescence; NPY at EC95, then isoproterenol; inhibition, % at 3.6 µM; 200,000 compounds, 1% hits;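 active = inhibition above the campaign mean inhibition of all tested compounds plus 3 SD, cut at about 20% in these data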;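 note: 0% = DMSO wells given NPY plus isoproterenol and 100% = isoproterenol alone without NPY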
Target sequence (P25929 whole entry, looked up): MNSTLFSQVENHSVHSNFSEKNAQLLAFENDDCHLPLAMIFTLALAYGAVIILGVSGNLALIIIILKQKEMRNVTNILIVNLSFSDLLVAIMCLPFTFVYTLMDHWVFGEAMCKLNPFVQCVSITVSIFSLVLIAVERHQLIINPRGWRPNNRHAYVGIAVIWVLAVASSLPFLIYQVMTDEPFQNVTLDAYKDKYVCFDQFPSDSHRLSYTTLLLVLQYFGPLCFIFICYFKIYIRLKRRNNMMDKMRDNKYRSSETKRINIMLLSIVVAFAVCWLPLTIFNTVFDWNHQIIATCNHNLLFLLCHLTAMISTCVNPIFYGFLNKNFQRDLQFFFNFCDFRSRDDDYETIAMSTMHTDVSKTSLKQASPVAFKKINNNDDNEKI
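System: HEK293 cells with Y1 receptor plus CNG channel / Probe or stimulus: NPY 25 nM then isoproterenol 1 µM plus Ro 20-1724 25 µM / Compound: one concentration, 3.6 µM, in 0.4% DMSO / Schedule: compound incubation 1 h at room temperature, readout 45 min post-stimulation / Measured by: membrane potential fluorescence / Read-out: % inhibition of NPY effect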
NPY1 pot ag – NPY-Y1 receptor potentiators or agonists, primary screen, cell-based; Neuropeptide Y receptor type 1 (Homo sapiens), P25929; NPY-Y1 expressing cells, potentiator/agonist activation; activation, % at 3.6 µM; 220,000 compounds, 0.37% hits; in the data active = activation above about 33%, passing the limit was not always enough;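 note: cells stimulated with NPY at EC10 then isoproterenol at EC100; 0% = low agonist plus stimulus and 100% = saturating agonist plus stimulus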
PGE2 EP2 inh – human EP2 receptor antagonists, primary screen, TR-FRET cAMP, C6 glioma cells; C6 glioma cells expressing human EP2; cells stimulated with saturating PGE2; AID 1422, 2008; 260,000 compounds, 0.52% hits; inhibition, % at 25 µM; Prostaglandin E2 receptor EP2 subtype (Homo sapiens), P43116;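 active = percent inhibition above 40 after rounding to a whole number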;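 note: rat C6 glioma host cells with rolipram phosphodiesterase inhibitor present; the protocol text gives 20 µM as final concentration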
Target sequence (P43116 whole entry, looked up): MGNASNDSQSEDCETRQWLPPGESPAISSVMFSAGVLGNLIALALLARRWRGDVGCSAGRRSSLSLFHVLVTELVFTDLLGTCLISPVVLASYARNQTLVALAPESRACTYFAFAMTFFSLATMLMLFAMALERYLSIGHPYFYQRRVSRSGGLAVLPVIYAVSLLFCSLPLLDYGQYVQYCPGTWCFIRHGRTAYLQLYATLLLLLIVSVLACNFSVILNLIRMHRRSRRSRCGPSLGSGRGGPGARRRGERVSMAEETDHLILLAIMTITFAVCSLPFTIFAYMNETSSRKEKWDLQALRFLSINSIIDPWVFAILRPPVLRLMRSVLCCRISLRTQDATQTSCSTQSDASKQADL
EP2 mod – EP2 receptor modulators, cAMP readout, primary screen, cell-based, HTRF cAMP, PGE2 stimulation; Prostaglandin E2 receptor EP2 subtype (Homo sapiens), P43116; induction, % at 25 µM; EP2-expressing cells, cAMP HTRF FRET, PGE2 co-stimulation; AID 940, 2007; 260,000 compounds, 0.83% hits;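 active = compounds whose cAMP rise, as percent of the full-agonist control response, exceeds 60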;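 note: rat C6 glioma line stably carrying human EP2 under a CMV promoter; the protocol text gives 20 µM as final concentration; 100% = response of wells given 1 µM PGE2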
NPY-Y2 PAM-ag – NPY-Y2 potentiators or agonists, primary screen, cell-based; 220,000 compounds, 0.45% hits; activation, % at 3.6 µM; AID 1359, 2008; cells expressing NPY-Y2, potentiator/agonist read-out; in the data active = activation above about 27%;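 note: cells stimulated with NPY near EC25 plus isoproterenol at EC100; 0% = vehicle plus submaximal agonist and 100% = vehicle plus saturating agonist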
NPY1 antag ctr – NPY-Y1 receptor antagonists, selectivity check, counter-screen for NPY-Y2 antagonist project, cell-based. shares compounds with NPY-Y2 antag. 710 compounds, 19% hits. cell-based NPY-Y1 antagonism counterscreen. inhibition, % at 3.6 µM; in the data active = inhibition above about 20%;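 note: cells challenged with NPY then isoproterenol with cAMP sensed through a CNG channel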
NPY-Y2 ant conf – NPY-Y2 receptor antagonists, retest of hits, confirmation, HEK293-CNG cells, membrane potential fluorescence, triplicate | shares compounds with NPY-Y2 antag | HEK293 NPY-Y2 CNG channel | inhibition, % at 2.8 µM | 710 compounds, 32% hits | AID 1257, 2008;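 active = mean inhibition of triplicate wells above the hit cutoff set in the primary screen, cut at about 17% in these data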;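 note: 0% = DMSO with NPY challenge and 100% = BIIE0246 high control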
EP2 confirm – cAMP induction in EP2, EP4, beta2-AR and parental cells, confirmation, counter-screen for EP2 modulator project, cell-based, five parallel assays, C6 glioma, HEK293 | calls only at 20 µM (by protocol) | 1,300 compounds, 47% hits | shares compounds with EP2 mod | cAMP HTRF induction; plus low (about EC15) PGE2 agonist;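 active = cAMP induction above 50% in the main assay while under 30% in all four parallel counter assays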;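 note: rat C6 glioma cells stably expressing human EP2 receptor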
Active calls of the source: *; i = inactive; . = no result given; + = active, no number; ! = a repeat was not active.

SMILES	NPY-Y2 antag	NPY-Y1 antag	NPY1 pot ag	PGE2 EP2 inh	EP2 mod	NPY-Y2 PAM-ag	others
C/C=C(\C)C(=O)O[C@H]1C[C@@H](OC(C)=O)[C@@]2(C(=O)OC)CO[C@@H]3C2[C@]12CO[C@](O)(C(=O)OC)[C@H]2[C@](C)(C12O[C@@]1(C)[C@H]1C[C@@H]2OC2OC=C[C@@]21O)[C@@H]3O (stereo partly drawn)	.	.	.	12.9	10.6	.
O=C(O)CN1CCN(CC(=O)O)CC(=O)[O][Hg][O]C(=O)C1	.	.	.	103.4*	-25.4	.
O=C(COC(=O)c1ccc(O)cc1)Nc1ccc(Cl)cc1C(=O)c1ccccc1	19.3*	17.4	-44.5	7.2	26.3	-6.7	NPY1 antag ctr=12.4;NPY-Y2 ant conf=9.2
Cc1cc(OCC(=O)OC(C)C)c2c3c(c(=O)oc2c1)CCCC3	9.4	2.7	-0.7	1.9	65.6*	4.6	EP2 confirm=+
OC(COCc1ccc(Cl)cc1)CN1CC=C(c2ccccc2)CC1 (stereo not drawn)	18.7*	9.0	-19.0	9.6	-8.1	-9.3	NPY1 antag ctr=8.1;NPY-Y2 ant conf=10.9
CCC(=O)O[C@H]1CCC2C3CCC4=CC(=O)CC[C@]4(C)C3CC[C@@]21C (stereo partly drawn)	.	.	.	9.9	76.9*	.	EP2 confirm=+
CCOC(=O)c1ccc2[nH]c(-c3ccc(S(=O)(=O)F)cc3)cc(=O)c2c1	.	.	7.9	50.6*!	-13.0	6.8
O=C(CN1C2CCC1CC(O)(c1ccccn1)C2)Nc1ccccc1F (stereo not drawn)	.	.	.	5.4	-7.0	.
Cc1ccc(NC(=[OH+])c2cc3ccccc3cc2O)c(C)c1.Cc1ccc(NC(=[OH+])c2cc3ccccc3cc2O)c(C)c1.[Ni]	.	.	.	43.2*	-5.9	.
Cc1c(O)c(O)cc2c1CC=C1[C@@]2(C)CC[C@@]2(C)C3C[C@](C)(C(=O)O)CC[C@]3(C)CC[C@]12C (stereo partly drawn)	.	.	.	8.5	4.4	.
CNC(C(=O)c1ccccc1)C(OC)c1ccccc1 (stereo not drawn)	0.4	16.4	-1.1	10.6	18.4	3.1
CN(N=O)c1ccc(O)c(O)c1	.	.	.	9.8	83.4*	.	EP2 confirm=i
NC(=O)c1cc([N+](=O)[O-])cc([N+](=O)[O-])c1	.	.	.	12.3	-16.0	.
C=CCOc1c(CN2C3CCC2CC(O)(c2ccc(OC)cc2)C3)cccc1OC (stereo not drawn)	.	.	.	-0.1	-20.1	.
CC1=C(O)C(=O)C=C2C1=CC=C1[C@@]2(C)CC[C@@]2(C)[C@@H]3C[C@](C)(C(=O)O)CC[C@]3(C)CC[C@]12C	.	.	.	110.0*	-41.3	.
Cc1ccc(NP(=O)(Oc2ccccc2F)Oc2ccccc2F)cc1C	9.6	8.8	13.9	3.7	71.0*	4.2	EP2 confirm=i
Nc1nc(-c2cccs2)c(CC(=O)N2CCCCC2CN2CCCCC2)s1 (stereo not drawn)	.	.	.	5.0	-13.1	.
COC(=O)C1=C(C)OC(N)=C(C#N)C12C(=O)Nc1ccc(F)cc12 (stereo not drawn)	.	.	.	9.1	-8.8	.
COc1cccc(CN2CCN(C(=O)Cc3ccccc3F)[C@@H](C)C2)c1	.	.	.	.	-29.4	.
CCC(CC)N1CCN(Cc2ccc(OC)c(OC)c2)CC1	.	.	.	16.2	-5.8	.
O=S(=O)(O)/C(=C\c1ccccc1)c1ccccc1 (tested in a mixture with another compound)	.	.	.	46.0*	26.1	.
ClCC[N+]12CC[N+](CCCl)(CC1)C2 (tested in a mixture with another compound)	.	.	.	45.6*	12.6	.
CCn1nc(CC(=O)N(CCN(C)C)C2CCN(C)CC2)c2ccccc2c1=O	.	.	.	-2.2	-55.0	.
O=C1NC(=S)NC(=O)C1=Cc1cccn1-c1ccc(O)cc1	.	1.6	-4.6	112.5*	-112.7	-7.6
CCN1/C(=C\C=C\C2=[N+](CC)c3ccccc3C2(C)C)C(C)(C)c2ccccc21	+	+	-434.4	.	-16.7	-336.6
SMILES	NPY-Y2 antag	NPY-Y1 antag	NPY1 pot ag	PGE2 EP2 inh	EP2 mod	NPY-Y2 PAM-ag	others
Cn1c(N2CCNCC2)nc2c1c(=O)[nH]c(=O)n2C	.	.	.	16.6	7.1	.
C[C@]12CCC3C(CC[C@H]4C[C@@H](Cl)CC[C@]34C)C1CCC2=O (stereo partly drawn)	.	.	.	11.6	64.4*	.	EP2 confirm=+
NCC(=O)c1ccccc1	.	.	.	10.3	26.1	.
Cc1ccc(C2=CCN(CC(=O)Nc3ncc(C)s3)CC2)o1	.	.	.	8.4	-108.6	.
CCCCCn1c(N)c(C(=O)NCc2cccs2)c2nc3ccccc3nc21	3.6	7.9	-9.1	4.2	59.2	-18.2
CNc1ccccc1C(=O)O	.	.	.	8.4	11.6	.
CCn1cc(CN2C3CCC2CC(O)(c2ccccc2F)C3)cn1 (stereo not drawn)	.	.	.	3.6	-4.0	.
CCCC[N+]12CCC(CC1)C(=C(c1ccccc1)c1ccccc1)C2	23.2*	18.2	-8.5	6.6	4.7	-8.6	NPY1 antag ctr=12.2;NPY-Y2 ant conf=10.9
CC(=O)O/C(=C1\C[C@@H]2[C@H]3CC=C4C[C@@H](OC(C)=O)CC[C@]4(C)[C@@H]3CC[C@@]2(C)C1=O)C(F)(F)F	.	.	.	47.0*	39.4	.
C[C@]12CCC3C(CC[C@H]4C[C@H](OS(=O)(=O)O)CC[C@]34C)C1CCC2=O (stereo partly drawn)	.	.	.	9.6	19.2	.
Cc1ccc(N)c(C(=O)c2ccccc2)c1	2.8	-9.1	97.8*	5.9	21.1	103.5*
CC1CC[C@]2(NC1)O[C@H]1CC3C4CC[C@H]5C[C@@H](O)CC[C@]5(C)C4CC[C@]3(C)[C@H]1[C@@H]2C (stereo partly drawn)	.	.	.	16.6	12.0	.
CN1C(=O)/C(=C/c2cccn2-c2ccc3ccccc3c2)C(=O)NC1=S	0.7	1.2	-8.5	15.7	-21.0	-5.5
CCCCOc1nc2ccccc2c(=O)n1-c1ccccc1	17.1*	5.8	-14.4	2.1	23.4	-2.4	NPY1 antag ctr=5.0;NPY-Y2 ant conf=18.1*
CC(C)c1ccc(N2C(=O)NC(=O)/C(=C\C=C\c3ccco3)C2=O)cc1	.	-1.4	5.8	100.2*	-75.5	-8.2
CN(CC(=O)Nc1ccccc1-c1ccccc1)C1CCCCC1	10.0	1.5	-15.1	8.2	74.3*	-4.6	EP2 confirm=i
Clc1cccc(C2NCc3ccccc3-n3cccc32)c1 (stereo not drawn)	.	.	-13.4	4.5	69.3*	-51.0
CN(C)CCN(C(=O)Cc1csc(Nc2ccccc2F)n1)C1CCN(C)CC1	.	.	.	3.8	-39.3	.
O=c1c2ccccc2nc(N2CCCC2)n1-c1ccc(Cl)cc1	6.5	-3.5	-24.2	8.8	67.9*	1.0	EP2 confirm=+

Compound activity as filed in PubChem.
